Experimental data of several laboratories.
Each line is one published result; the experiments were not run side by side.
Cnr2: Cannabinoid receptor 2 (Cnr2, Mus musculus, UniProt P47936)
CTSL: Procathepsin L (CTSL, Homo sapiens, UniProt P07711)
pol: pol (Feline immunodeficiency virus, UniProt P16088)
G protein-coupled receptor 88: G protein-coupled receptor 88 (Homo sapiens, UniProt Q9GZN0)
mreB: mreB (Escherichia coli, UniProt P0A9X4)

N[C@@H](CCP(=O)(O)O)C(=O)O  EC50 (Metabotropic glutamate receptor 7 (Grm7, Rattus norvegicus, UniProt P35400); calcium signal, agonist): 117 µM
Cc1nonc1Cn1nnc2c(N3CC[C@H](O)C3)nc(C(C)(C)C)nc21  EC50 (Cnr2; cAMP, agonist): 0.0002 µM
CC(C)c1cccc(NC(=O)C2CC(=O)Nc3ccccc32)c1 (stereo not shown)  IC50 (CTSL; enzyme activity, inhibitor, FRET): 16.8 µM
CCOC(=O)C(CC)(CCCSCCOCCOCCNc1ccc([N+](=O)[O-])c2nonc12)NC(=O)c1ccc(C2CC2)c(Cc2ccc(F)cc2)n1 (racemic)  Ki (Cnr2; ligand displacement, radioligand; cell membranes): 0.073 µM
O=C(/C=C/c1cccc(S(=O)(=O)Nc2ccccc2)c1)NO  Kd (Histone deacetylase 4 (HDAC4, Homo sapiens, UniProt P56524); cell-free assay): > 30.2 µM
CCOC(=O)C(CC)(CCCSCCOCCOCCOCCOCCNC(=O)OC(C)(C)C)NC(=O)c1ccc(C2CC2)c(Cc2ccc(F)cc2)n1 (stereo not shown)  Ki (Cnr2; ligand displacement, radioligand; cell membranes): 0.093 µM
Cc1ccnc2c1NC(=O)c1cccnc1N2C1CC1  IC50 (pol; enzyme activity, inhibitor): 1.4 µM
CCOC(=O)C(CC)(CCCSCCOCCOCCOCCNC(=O)OC(C)(C)C)NC(=O)c1ccc(C2CC2)c(Cc2ccc(F)cc2)n1 (stereo not shown)  Ki (Cnr2; ligand displacement, radioligand; cell membranes): 0.117 µM
Cc1cc(SCc2sc(-c3ccc(C(F)(F)F)c(F)c3)nc2C)ccc1OCC(=O)O  IC50 (Thyroid hormone receptor beta (THRB, Homo sapiens, UniProt P10828); reporter gene, antagonist, luciferase): 25.8 µM
CCCC#Cc1ccc([C@@H](CO)C(=O)N[C@H](C)c2ccccc2)cc1  EC50 (G protein-coupled receptor 88; cAMP, agonist, TR-FRET): 0.204 µM
O=C(NCc1ccc(F)cc1)c1cccc(Nc2ccc(-c3ccccc3)nn2)c1  IC50 (Anoctamin-2 (ANO2, Homo sapiens, UniProt Q9NQ90); ion flux, inhibitor): 8.2 µM
COC(=O)[C@H](CCC(=O)Nc1cccc2c1ccn2Cc1cccc(C(N)=O)c1)NC(=O)OCc1ccccc1  IC50 (NAD-dependent protein deacetylase sirtuin-1 (SIRT1, Homo sapiens, UniProt Q96EB6); enzyme activity, inhibitor): 67 µM
Cc1nc([C@@](C)(CC2CC2)NC(=O)c2cc(OCC(F)(F)F)c(C3CC3)cn2)no1  Ki (Cnr2; ligand displacement, radioligand; cell membranes): 0.006 µM
Cc1cc(/C=C/C#N)cc(C)c1Nc1ccnc(Nc2ccc(C#N)cc2)n1  IC50 (pol; enzyme activity, inhibitor): 0.0509 µM
NC(=O)[C@@H]1CC(F)(F)CN1C(=O)c1ccc(N2CC(F)(F)C2)c(OCC2CC2)n1  EC50 (Cnr2; cAMP, agonist): 0.003 µM
CC[C@@H](C)COc1ccc([C@@H](CO)C(=O)N[C@H](C)c2ccccc2)cc1  EC50 (G protein-coupled receptor 88; cAMP, agonist, TR-FRET): 3.09 µM
O=P(O)(O)Oc1cccc(OP(=O)(O)O)c1  IC50 (Signal transducer and activator of transcription 5B, SH2 (STAT5B, Homo sapiens, UniProt P51692); ligand displacement, FP): 55 µM
NC1CCCCc2c1[nH]c1ccc(Cl)c(Cl)c21 (stereo not shown)  IC50 (mreB; ATPase activity, inhibitor, absorbance): 25 µM
CCOC(=O)[C@](CC)(CCC[S+]([O-])CCOCCOCCNC(=O)OC(C)(C)C)NC(=O)c1ccc(C2CC2)c(Cc2ccc(F)cc2)n1 (stereo partly shown)  EC50 (Cnr2; cAMP, agonist): 0.065 µM
CC(C)C[C@@H]1C(=O)N[C@H]([C@@H](C)O)C(=O)N[C@H](C)[C@@H](C)C(=O)O[C@@H](Cc2ccccc2)C(=O)N(C)[C@@H](C(C)C)C(=O)N2CCC[C@H]2C(=O)N(C)[C@H](Cc2ccccc2)C2=N[C@@H](CS2)C(=O)N[C@H](C)C2=N[C@@H](CS2)C(=O)N1C  IC50 (CTSL; enzyme activity, inhibitor): 21.3 µM
C[C@H](N)Cn1ncc2ccc3c(c21)CCCO3  IC50 (Alpha-1B adrenergic receptor (Adra1b, Rattus norvegicus, UniProt P15823); ligand displacement, radioligand): 74 µM
CC(NCCCNC(=O)c1cc(Cl)c(Cl)s1)c1cc2cc(Br)ccc2[nH]1 (stereo not shown)  IC50 (mreB; ATPase activity, inhibitor, absorbance): 6 µM
O=[As](O)(O)c1ccc(Cc2ccc([As](=O)(O)O)cc2)cc1  Ki (Autotaxin (ENPP2, Homo sapiens, UniProt Q13822); enzyme activity, inhibitor, absorbance; pH 8): 0.026 µM
NCCCNC1CCCCc2c1[nH]c1ccc(Br)cc21 (stereo not shown)  IC50 (mreB; ATPase activity, inhibitor, absorbance): 25 µM
CC(C)C[C@H]1C(=O)N2CCC[C@H]2[C@]2(O)O[C@](NC(=O)[C@@H]3C=C4c5cccc6[nH]cc(c56)C[C@H]4N(C)C3)(C(C)C)C(=O)N12  IC50 (Solute carrier organic anion transporter family member 1B3 (SLCO1B3, Homo sapiens, UniProt Q9NPD5); transporter uptake, inhibitor, fluorescence; CHO; 30 min, pH 7.4): 2.2 µM
